Assay results published in ChEMBL document CHEMBL1123628, “Streptonigrin and lavendamycin partial structures. Probes for the minimum, potent pharmacophore of streptonigrin, lavendamycin, and synthetic quinoline-5,8-diones” (J Med Chem, 1987).
Converted amounts (≈) assume the structure as drawn.

Experiments:
CCRF-CEM [1] = test: Cytotoxic activity against human lymphoblastic leukemia cell culture (CCRF-CEM); format: functional, cell-based
[2] = system: Epidermoid carcinoma cell line; test: Cytotoxic activity against human epidermoid carcinoma of the nasopharynx (9KB); format: functional, cell-based
Outline: (§1)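 P388 (9PS, NCI-supplied line) and 9KB IC50s (µg/mL) followed NCI cell culture protocols. Samples were run in duplicate, and growth was compared with untreated controls. IC50 was extrapolated from a least-squares fit of the dose–response curve.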

Candida albicans = test: Antimicrobial activity was determined against Candida albicans ATCC 10231; format: functional
Outline: (§2)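 MICs (µg/mL) were determined by agar dilution/streak against S. aureus ATCC 13709, E. coli ATCC 9637, S. gallinarum ATCC 9184, K. pneumoniae ATCC 10031, M. smegmatis ATCC 607, P. aeruginosa ATCC 27853 and C. albicans ATCC 10231.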

Staphylococcus aureus = test: Antimicrobial activity was determined against Staphylococcus aureus ATCC 13709; format: functional; outline: as §2
L1210 [3] = test: Cytotoxic activity against mouse lymphoblastic leukemia cell culture (L-1210); format: functional, cell-based
Outline: (§3)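 10^4 B16 or L-1210 (ATCC 219) cells were seeded per well in DMEM with 5% bovine serum and grown 48 h at 37 °C under 5% CO2. Agents from 10 mg/mL stocks in 95% ethanol or DMSO were added as 2× medium, then 48 h more. L-1210 cells were dispersed by pipetting; B16 were detached with 0.01% trypsin/0.1% EDTA for 5 min at 37 °C. Cells were counted by hemocytometer or Coulter counter, and the dose halving the count versus untreated controls was read from the count–concentration plot.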

Klebsiella pneumoniae = test: Antimicrobial activity was determined against Klebsiella pneumoniae ATCC 10031; format: functional; outline: as §2
P388 [4] = test: Cytotoxic activity against P388 mouse leukemia cell culture (9PS(P388)); format: functional, cell-based; outline: as §1
B16 [5] = test: Cytotoxic activity against mouse melanoma cell culture(B-16); format: functional, cell-based; outline: as §3
Pseudomonas aeruginosa = test: Antimicrobial activity was determined against Pseudomonas aeruginosa ATCC 27853 cells; format: functional; outline: as §2
[6] = system: Salmonella enterica subsp. enterica serovar Gallinarum; test: Antimicrobial activity was determined against Salmonella gallinarum ATCC 9184; format: functional; outline: as §2
[7] = system: Mycolicibacterium smegmatis; test: Antimicrobial activity was determined against Mycobacterium smegmatis ATCC 607; format: functional; outline: as §2
Escherichia coli = test: Antimicrobial activity was determined against Escherichia coli ATCC 9637; format: functional; outline: as §2
P388 [8] = test: Cytotoxicity against P388 mouse leukemia cell culture (9PS(P388)); format: functional, cell-based; outline: as §1
B16 [9] = test: Cytotoxicity against mouse melanoma cell culture(B-16); format: functional, cell-based; outline: as §3
[10] = system: Epidermoid carcinoma cell line; test: Cytotoxicity against human epidermoid carcinoma of the nasopharynx (9KB); format: functional, cell-based; outline: as §1
L1210 [11] = test: Cytotoxicity against mouse lymphoblastic leukemia cell culture (L-1210); format: functional, cell-based; outline: as §3
CCRF-CEM [12] = test: Cytotoxicity against human lymphoblastic leukemia cell culture (CCRF-CEM); format: functional, cell-based

Compound | IC50 (CCRF-CEM [1]) | IC50 [2] | MIC (Candida albicans) | MIC (Staphylococcus aureus) | IC50 (L1210 [3]) | MIC (Klebsiella pneumoniae) | IC50 (P388 [4]) | IC50 (B16 [5]) | MIC (Pseudomonas aeruginosa) | MIC [6] | MIC [7] | MIC (Escherichia coli) | IC50 (P388 [8]) | IC50 (B16 [9]) | IC50 [10] | IC50 (L1210 [11]) | IC50 (CCRF-CEM [12])
COC(=O)c1ccc(N)c(-c2ccc3c(n2)C(=O)C(=N)C=C3O)c1 | 0.4 µg/mL (≈ 1.24 µM) | 2.7 µg/mL (≈ 8.35 µM) | > 50 µg/mL | > 50 µg/mL | 0.6 µg/mL (≈ 1.86 µM) | > 50 µg/mL | 0.2 µg/mL (≈ 0.619 µM) | 0.4 µg/mL (≈ 1.24 µM) | > 50 µg/mL | > 50 µg/mL | > 50 µg/mL | > 50 µg/mL | – | – | – | – | –
COC1=C(N)C(=O)c2nc(-c3ccccn3)ccc2C1=O | 0.5 µg/mL (≈ 1.78 µM) | 0.33 µg/mL (≈ 1.17 µM) | 3.12 µg/mL (≈ 11.1 µM) | 1.56 µg/mL (≈ 5.55 µM) | 0.3 µg/mL (≈ 1.07 µM) | 25 µg/mL (≈ 88.9 µM) | 0.034 µg/mL (≈ 0.121 µM) | 0.45 µg/mL (≈ 1.6 µM) | > 100 µg/mL | > 100 µg/mL | 1.56 µg/mL (≈ 5.55 µM) | > 100 µg/mL | – | – | – | – | –
COC(=O)c1nc(C(=O)OC)c(N)c(-c2ccc(OC)c(OC)c2O)c1C | – | > 10 µg/mL | > 50 µg/mL | > 50 µg/mL | > 20 µg/mL | > 50 µg/mL | > 10 µg/mL | > 20 µg/mL | > 50 µg/mL | > 50 µg/mL | > 50 µg/mL | > 50 µg/mL | – | – | – | – | –
COC(=O)c1nc(-c2ccc3c(n2)C(=O)C(=N)C(OC)=C3O)c(N)c(-c2ccc(OC)c(OC)c2O)c1C | – | – | > 100 µg/mL | > 100 µg/mL | – | > 100 µg/mL | – | – | > 100 µg/mL | > 100 µg/mL | > 100 µg/mL | > 100 µg/mL | 0.26 µg/mL (≈ 0.5 µM) | 1.5 µg/mL (≈ 2.88 µM) | 0.53 µg/mL (≈ 1.02 µM) | 3.1 µg/mL (≈ 5.96 µM) | 0.017 µg/mL (≈ 0.0327 µM)
NC1=CC(=O)c2ccc(-c3cccc(C(=O)O)n3)nc2C1=O | – | – | > 50 µg/mL | > 50 µg/mL | – | > 50 µg/mL | – | – | > 50 µg/mL | > 50 µg/mL | > 50 µg/mL | > 50 µg/mL | > 10 µg/mL | > 20 µg/mL | > 10 µg/mL | > 20 µg/mL | 2.1 µg/mL (≈ 7.11 µM)
NC1=CC(=O)c2ccc(-c3cc(C(=O)O)ccc3N)nc2C1=O | 14.6 µg/mL (≈ 47.2 µM) | > 10 µg/mL | > 50 µg/mL | > 50 µg/mL | > 20 µg/mL | > 50 µg/mL | 5 µg/mL (≈ 16.2 µM) | > 20 µg/mL | > 50 µg/mL | > 50 µg/mL | > 50 µg/mL | > 50 µg/mL | – | – | – | – | –
COC1=C(N)C(=O)c2nc(-c3nc(C(=O)O)c(C)c(-c4ccc(OC)c(OC)c4O)c3N)ccc2C1=O [STREPTONIGRIN] | – | – | 12.5 µg/mL (≈ 24.7 µM) | < 0.1 µg/mL | – | 0.1 µg/mL (≈ 0.197 µM) | – | – | 6.25 µg/mL (≈ 12.3 µM) | 1.56 µg/mL (≈ 3.08 µM) | 1.56 µg/mL (≈ 3.08 µM) | 6.25 µg/mL (≈ 12.3 µM) | 0.045 µg/mL (≈ 0.0889 µM) | 0.48 µg/mL (≈ 0.948 µM) | 0.0025 µg/mL (≈ 0.00494 µM) | 0.61 µg/mL (≈ 1.2 µM) | 0.00017 µg/mL (≈ 0.000336 µM)
NC1=CC(=O)c2ccc(-c3ccccn3)nc2C1=O | 0.09 µg/mL (≈ 0.358 µM) | 0.1 µg/mL (≈ 0.398 µM) | 50 µg/mL (≈ 199 µM) | 3.12 µg/mL (≈ 12.4 µM) | 0.42 µg/mL (≈ 1.67 µM) | 100 µg/mL (≈ 398 µM) | 0.0023 µg/mL (≈ 0.00915 µM) | 0.26 µg/mL (≈ 1.03 µM) | > 100 µg/mL | 100 µg/mL (≈ 398 µM) | 0.78 µg/mL (≈ 3.1 µM) | > 100 µg/mL | – | – | – | – | –
COC(=O)c1nc(C(C)=O)c2[nH]c3ccccc3c2c1C | – | – | > 50 µg/mL | > 50 µg/mL | > 25 µg/mL | > 50 µg/mL | – | > 25 µg/mL | > 50 µg/mL | > 50 µg/mL | > 50 µg/mL | > 50 µg/mL | – | – | – | – | –
COC(=O)c1[nH]c(-c2ccc3c(n2)C(=O)C(=N)C=C3O)c2nc3ccccc3c-2c1C | – | – | – | – | – | – | – | – | – | – | – | – | – | 3.1 µg/mL (≈ 7.52 µM) | – | 2.2 µg/mL (≈ 5.33 µM) | –
COC1=C(N)C(=O)c2ncccc2C1=O | 0.2 µg/mL (≈ 0.98 µM) | 1.9 µg/mL (≈ 9.31 µM) | 50 µg/mL (≈ 245 µM) | 6.25 µg/mL (≈ 30.6 µM) | 1 µg/mL (≈ 4.9 µM) | 50 µg/mL (≈ 245 µM) | 0.22 µg/mL (≈ 1.08 µM) | 1.2 µg/mL (≈ 5.88 µM) | > 100 µg/mL | > 50 µg/mL | 50 µg/mL (≈ 245 µM) | > 50 µg/mL | – | – | – | – | –
COC(=O)c1cccc(-c2ccc3c(n2)C(=O)C(=N)C=C3O)n1 | 0.1 µg/mL (≈ 0.323 µM) | 0.17 µg/mL (≈ 0.55 µM) | > 50 µg/mL | 6.25 µg/mL (≈ 20.2 µM) | 0.4 µg/mL (≈ 1.29 µM) | 50 µg/mL (≈ 162 µM) | 3.9 µg/mL (≈ 12.6 µM) | 0.9 µg/mL (≈ 2.91 µM) | > 50 µg/mL | > 50 µg/mL | 6.25 µg/mL (≈ 20.2 µM) | > 50 µg/mL | – | – | – | – | –
COC(=O)c1[nH]c(C(=O)OC)c(C)c2c3ccccc3nc1-2 | 16.8 µg/mL (≈ 56.3 µM) | – | > 50 µg/mL | > 50 µg/mL | > 25 µg/mL | > 50 µg/mL | – | > 25 µg/mL | > 50 µg/mL | > 50 µg/mL | > 50 µg/mL | > 50 µg/mL | – | – | – | – | –
NC1=CC(=O)c2cccnc2C1=O | 0.3 µg/mL (≈ 1.72 µM) | 0.74 µg/mL (≈ 4.25 µM) | 50 µg/mL (≈ 287 µM) | 12.5 µg/mL (≈ 71.8 µM) | – | 50 µg/mL (≈ 287 µM) | 0.19 µg/mL (≈ 1.09 µM) | 0.4 µg/mL (≈ 2.3 µM) | > 100 µg/mL | 50 µg/mL (≈ 287 µM) | 12.5 µg/mL (≈ 71.8 µM) | 50 µg/mL (≈ 287 µM) | – | – | – | – | –
